Measurements from ChEMBL document CHEMBL1130266, “Monoaryl- and bisaryldihydroxytropolones as potent inhibitors of inositol monophosphatase” (J Med Chem, 1997).

Assay: Concentration required to inhibit the activity of inositol monophosphatase by 50%
Method in brief: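 Human recombinant IMPase expressed in E. coli and purified to homogeneity. […] Enzyme adjusted so ≤10% substrate used. Duplicate rates at six inhibitor concentrations plus no-inhibitor control, fitted to v = V0/(1+[I]/IC50).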

Row | SMILES | IC50 [µM]
1 | O=Cc1cccc(-c2cc(-c3cccc(C=O)c3)c(O)c(=O)c(O)c2O)c1 | > 100
2 | O=c1c(O)c(O)ccc(-c2cc(C(F)(F)F)cc(C(F)(F)F)c2)c1O | 10
3 | O=c1c(O)c(-c2cccc3ccccc23)cc(-c2cccc3ccccc23)c(O)c1O | > 100
4 | O=c1ccc(-c2cccc(-c3nnc(-c4ccc5ccccc5c4)o3)c2)c(O)c(O)c1O | 40
5 | O=c1c(O)c(-c2cc3ccccc3o2)cc(-c2cc3ccccc3o2)c(O)c1O | 40
6 | O=c1c(O)c(-c2cccc(C(F)(F)F)c2)cc(-c2cccc(C(F)(F)F)c2)c(O)c1O | > 200
7 | N#Cc1cccc(-c2cc(-c3cccc(C#N)c3)c(O)c(=O)c(O)c2O)c1 | 30
8 | O=c1ccc(-c2cccc3ccccc23)c(O)c(O)c1O | 20
9 | CC(=O)Nc1cccc(-c2ccc(=O)c(O)c(O)c2O)c1 | 20
10 | NCCc1ccc(-c2ccc(=O)c(O)c(O)c2O)cc1 | 90
11 | O=c1cccc(-c2ccccc2)c(O)c1O | 200
12 | CC(=O)Nc1cccc(-c2cc(-c3cccc(NC(C)=O)c3)c(=O)c(O)c(O)c2O)c1 | 65
13 | O=c1c(O)c(-c2cc(C(F)(F)F)cc(C(F)(F)F)c2)cc(-c2cc(C(F)(F)F)cc(C(F)(F)F)c2)c(O)c1O | 70
14 | O=c1c(O)c(-c2cccc(-c3nnc(-c4ccc5ccccc5c4)o3)c2)cc(-c2cccc(-c3nnc(-c4ccc5ccccc5c4)o3)c2)c(O)c1O | > 200
15 | O=c1c(O)c(-c2ccc3ccccc3c2)cc(-c2ccc3ccccc3c2)c(O)c1O | > 100
16 | O=c1c(O)c(-c2cccc([N+](=O)[O-])c2)cc(-c2cccc([N+](=O)[O-])c2)c(O)c1O | 20
17 | O=c1c(O)c(-c2ccc(C(F)(F)F)cc2)cc(-c2ccc(C(F)(F)F)cc2)c(O)c1O | 200

Next, values leading:

Row | IC50 [µM] | SMILES
18 | 65 | O=c1ccc(-c2ccccc2F)c(O)c(O)c1O
19 | 4 | N#Cc1cccc(-c2ccc(=O)c(O)c(O)c2O)c1
20 | 10 | O=c1c(O)c(O)ccc(-c2cccc(C(F)(F)F)c2)c1O
21 | 20 | O=Cc1cccc(-c2ccc(O)c(O)c(=O)c2O)c1
22 | 10 | O=c1ccc(-c2cncnc2)c(O)c(O)c1O
23 | 10 | O=c1c(O)cccc(O)c1O
24 | 8 | O=c1c(O)c(O)ccc(-c2cccc([N+](=O)[O-])c2)c1O
25 | 10 | O=c1ccc(-c2ccc(O)cc2)c(O)c(O)c1O
26 | 20 | O=c1ccc(-c2ccccc2)c(O)c(O)c1O
27 | 10 | O=c1c(O)c(-c2ccc(O)cc2)cc(-c2ccc(O)cc2)c(O)c1O
28 | 130 | O=c1c(O)c(O)ccc(-c2ccc(C(F)(F)F)cc2)c1O
29 | 25 | O=c1c(O)c(O)ccc(-c2ccsc2)c1O
30 | 15 | O=c1c(O)c(O)ccc(-c2cccs2)c1O
31 | > 200 | O=c1c(O)c(-c2ccccc2F)cc(-c2ccccc2F)c(O)c1O
32 | 10 | O=c1c(O)c(Br)cc(Br)c(O)c1O
33 | 7 | O=c1c(O)c(O)ccc(-c2cc3ccccc3o2)c1O
34 | 7 | O=c1c(O)c(O)ccc(-c2cccc(O)c2O)c1O
35 | 5 | O=c1ccc(CCCCO)c(O)c(O)c1O
36 | > 200 | O=c1c(O)c(O)ccc2cc(O)c(O)c(O)c12
37 | 35 | O=c1c(O)c(-c2ccsc2)cc(-c2ccsc2)c(O)c1O
38 | > 100 | O=c1ccc(-c2ccc3ccccc3c2)c(O)c(O)c1O
